Laboratory results published in ChEMBL document CHEMBL1142431, “Benzodioxoles: novel cannabinoid-1 receptor inverse agonists for the treatment of obesity” (J Med Chem, 2008).
≈ marks a conversion by molar mass, not a printed value. Calls of active or inactive are those of the source. No cut-off for these calls is given here.

Experiments:
Homo sapiens [1] = organism: Homo sapiens; test: Selectivity for human CB1 receptor over human ETA receptor
[2] = Selectivity for human CB1 receptor over kainate receptor
Homo sapiens [3] = organism: Homo sapiens; test: Selectivity for human CB1 receptor over human dopamine D3 receptor
Homo sapiens [4] = organism: Homo sapiens; test: Selectivity for human CB1 receptor over human dopamine D4.4 receptor
Homo sapiens [5] = organism: Homo sapiens; test: Selectivity for human CB1 receptor over human NK1 receptor
Homo sapiens [6] = organism: Homo sapiens; test: (§1) Selectivity for human CB1 receptor over human CB2 receptor
[7] = Solubility in fasted state stimulated intestinal fluid at pH 6.5; format: physicochemical; conditions: fasted state simulated intestinal fluid
[8] = Selectivity for human CB1 receptor over chloride channel
[9] = Selectivity for human CB1 receptor over K ATP channel
Cannabinoid receptor 1 [10] = target: T1, Cannabinoid receptor 1 (Homo sapiens, UniProt P21554); test: biochemical; format: cell-based, HEK293
[11] = Selectivity for human CB1 receptor over P2Y receptor
Rattus norvegicus [12] = test: Reduction in progression of body weight in diet-induced obesity Sprague-Dawley rat model at 1 mg/kg, po for 16 days; format: functional, organism-based; design: dose 1 mg/kg
How it was run: (§2)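 Obese Sprague-Dawley rats (HFD 10 weeks from 3 weeks old, selected as >2 SD above chow controls), n = 9 per group, gavage-adapted 3 days, then dosed daily by gavage at 5:00 p.m. for 16 days in water with 7.5% gelatine and 0.62% NaCl, 2 mL/kg; body weight and food intake recorded daily.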

[13] = Selectivity for human CB1 receptor over neuronal N receptor
Liver microsomes [14] = test: Clearance in human liver microsomes; format: ADME, Microsome; conditions: microsomes
How it was run: (§3)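 Test compound at 2 µM incubated with liver microsomes (0.5 mg protein/mL) in 50 mM potassium phosphate pH 7.4 at 37 °C. Reaction started with an NADPH-generating system (glucose-6-phosphate 3.2 mM, NADP 2.6 mM, MgCl2 6.5 mM). Six samples over 30 min, quenched in methanol with internal standard, then LC-MS/MS for substrate depletion. CLint taken from the first-order decay, normalized to protein.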

[15] = Selectivity for human CB1 receptor over P2X receptor
[16] = Selectivity for human CB1 receptor over Kv channel
Homo sapiens [17] = organism: Homo sapiens; test: Selectivity for human CB1 receptor over human AT1 receptor
Homo sapiens [18] = organism: Homo sapiens; test: Selectivity for human CB1 receptor over human adrenergic beta2 receptor
[19] = Selectivity for human CB1 receptor over AMPA receptor
[20] = Permeability from apical to basolateral side of human Caco-2 cell membrane; format: ADME, cell-based; conditions: read-out: permeability
Homo sapiens [21] = organism: Homo sapiens; test: Selectivity for human CB1 receptor over human vanilloid V1a receptor
[22] = Selectivity for human CB1 receptor over GABA transporter
Homo sapiens [23] = organism: Homo sapiens; test: Selectivity for human CB1 receptor over human LTD4 receptor
Homo sapiens [24] = organism: Homo sapiens; test: Selectivity for human CB1 receptor over human dopamine D1 receptor
[25] = Selectivity for human CB1 receptor over histamine H1 receptor
[26] = Selectivity for human CB1 receptor over peripheral imidazoline I1 receptor
Homo sapiens [27] = organism: Homo sapiens; test: Selectivity for human CB1 receptor over human adrenergic beta-1 receptor
Homo sapiens [28] = organism: Homo sapiens; test: Selectivity for human CB1 receptor over human AT2 receptor
[29] = Selectivity for human CB1 receptor over adrenergic alpha-2 receptor
[30] = Selectivity for human CB1 receptor over BZD receptor
[31] = Aqueous solubility at pH 6.5 by lyophilisation solubility assay; format: physicochemical
How it was run: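 Duplicate samples from 10 mM DMSO stock; DMSO evaporated 1 h, residue taken up in 50 mM phosphate buffer pH 6.5, stirred 1 h, shaken 2 h, left overnight. Filtrate and 1/10 dilution read by direct UV or HPLC-UV against four-point calibration; range for MW 500 0-666 µg/mL; >80% dissolved reported as greater-than.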

Homo sapiens [32] = organism: Homo sapiens; test: Selectivity for human CB1 receptor over human MC4 receptor
[33] = Selectivity for human CB1 receptor over histamine H2 receptor
[34] = Selectivity for human CB1 receptor over histamine H3 receptor
[35] = Selectivity for human CB1 receptor over NMDA receptor
[36] = Selectivity for human CB1 receptor over 5HT receptor
[37] = Selectivity for human CB1 receptor over adrenergic alpha-1 receptor
Homo sapiens [38] = organism: Homo sapiens; test: Selectivity for human CB1 receptor over human NET
Homo sapiens [39] = organism: Homo sapiens; test: Selectivity for human CB1 receptor over human NK3 receptor
[40] = Selectivity for human CB1 receptor over PCP receptor
[41] = Selectivity for human CB1 receptor over DAT
[42] = Selectivity for human CB1 receptor over muscarinic receptor
[43] = Selectivity for human CB1 receptor over L type calcium channel at diltiazem site
Homo sapiens [44] = organism: Homo sapiens; test: Selectivity for human CB1 receptor over human ETB receptor
[45] = Selectivity for human CB1 receptor over neuropeptide Y receptor
Homo sapiens [46] = organism: Homo sapiens; test: Selectivity for human CB1 receptor over human adenosine A1 receptor
[47] = Selectivity for human CB1 receptor over TRH receptor
Liver microsomes [48] = test: Clearance in rat liver microsomes; format: ADME, Microsome; conditions: microsomes; how it was run: as §3
Rattus norvegicus [49] = test: Reduction in progression of body weight in diet-induced obesity Sprague-Dawley rat model at 10 mg/kg, po for 16 days; format: functional, organism-based; design: dose 10 mg/kg; how it was run: as §2
Homo sapiens [50] = organism: Homo sapiens; test: Selectivity for human CB1 receptor over human CCK1 receptor
[51] = Solubility in fed state stimulated intestinal fluid at pH 6.6; format: physicochemical; conditions: fed state simulated intestinal fluid
How it was run: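 Excess compound (about 1-2 mg) was placed in about […] of 50 mM fed-state simulated intestinal fluid at room temperature. Final pH was measured the next day, then samples were filtered and quantified by HPLC against a five-dilution calibration.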

Cannabinoid receptor 1 [52] = target: T1, Cannabinoid receptor 1; test: Activity at human CB1R expressed in HEK293 cells assessed as intracellular cAMP level; format: functional, cell-based
[53] = Selectivity for human CB1 receptor over CRF1 receptor
[54] = Selectivity for human CB1 receptor over sigma receptor
Homo sapiens [55] = organism: Homo sapiens; test: Selectivity for human CB1 receptor over human dopamine D2S receptor
Homo sapiens [56] = organism: Homo sapiens; test: Selectivity for human CB1 receptor over human adenosine A3 receptor
[57] = Selectivity for human CB1 receptor over SK1 calcium channel
[58] = Selectivity for human CB1 receptor over opiate receptor
[59] = Selectivity for human CB1 receptor over L type calcium channel at verapamil site
[60] = Partition coefficient, log D at pH 6.5; format: physicochemical; conditions: octanol/water
Homo sapiens [61] = organism: Homo sapiens; test: as §1; remark: listed apart in the source
Homo sapiens [62] = organism: Homo sapiens; test: Selectivity for human CB1 receptor over human vanilloid V2 receptor
[63] = Selectivity for human CB1 receptor over choline transporter
[64] = Selectivity for human CB1 receptor over androgen receptor
[65] = Selectivity for human CB1 receptor over GABA receptor

T1 sequence (P21554 whole entry): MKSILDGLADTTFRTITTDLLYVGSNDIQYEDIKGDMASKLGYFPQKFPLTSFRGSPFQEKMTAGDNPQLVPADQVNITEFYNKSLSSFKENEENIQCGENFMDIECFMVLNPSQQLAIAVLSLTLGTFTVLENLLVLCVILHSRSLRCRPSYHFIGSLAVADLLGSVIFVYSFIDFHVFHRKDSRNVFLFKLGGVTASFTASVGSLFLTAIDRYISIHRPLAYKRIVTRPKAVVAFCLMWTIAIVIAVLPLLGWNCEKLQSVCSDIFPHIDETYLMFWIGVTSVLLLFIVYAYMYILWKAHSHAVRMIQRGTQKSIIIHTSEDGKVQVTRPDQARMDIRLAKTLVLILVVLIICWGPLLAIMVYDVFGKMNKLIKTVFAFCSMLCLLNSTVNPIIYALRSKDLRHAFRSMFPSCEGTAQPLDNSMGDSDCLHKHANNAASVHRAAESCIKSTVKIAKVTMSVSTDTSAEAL

O=C(c1cc2c(cc1F)O[C@](c1ccc(F)cc1)(c1ccc(Cl)cc1Cl)O2)N1CCOCC1
Selectivity ratio (Homo sapiens [1]): 300
Selectivity ratio [2]: 300
Selectivity ratio (Homo sapiens [3]): 300
Selectivity ratio (Homo sapiens [4]): 300
Selectivity ratio (Homo sapiens [5]): 300
Selectivity ratio (Homo sapiens [6]): > 1000
solubility [7]: 129 µg/mL (≈ 262 µM)
Selectivity ratio [8]: 300
Selectivity ratio [9]: 300
Ki (Cannabinoid receptor 1 [10]): 3.3 nM
Selectivity ratio [11]: 300
Activity (Rattus norvegicus [12]): Active
Selectivity ratio [13]: 300
clearance (Liver microsomes [14]): 11 µL/min/mg
Selectivity ratio [15]: 300
Selectivity ratio [16]: 300
Selectivity ratio (Homo sapiens [17]): 300
Selectivity ratio (Homo sapiens [18]): 300
Selectivity ratio [19]: 300
Papp A→B [20]: 10.6 ×10⁻⁶ cm/s
Selectivity ratio (Homo sapiens [21]): 300
Selectivity ratio [22]: 300
Selectivity ratio (Homo sapiens [23]): 300
Selectivity ratio (Homo sapiens [24]): 300
Selectivity ratio [25]: 300
Selectivity ratio [26]: 300
Selectivity ratio (Homo sapiens [27]): 300
Selectivity ratio (Homo sapiens [28]): 300
Selectivity ratio [29]: 300
Selectivity ratio [30]: 300
solubility [31]: < 1 µg/mL
Selectivity ratio (Homo sapiens [32]): 300
Selectivity ratio [33]: 300
Selectivity ratio [34]: 300
Selectivity ratio [35]: 300
Selectivity ratio [36]: 300
Selectivity ratio [37]: 300
Selectivity ratio (Homo sapiens [38]): 300
Selectivity ratio (Homo sapiens [39]): 300
Selectivity ratio [40]: 300
Selectivity ratio [41]: 300
Selectivity ratio [42]: 300
Selectivity ratio [43]: 300
Selectivity ratio (Homo sapiens [44]): 300
Selectivity ratio [45]: 300
Selectivity ratio (Homo sapiens [46]): 300
Selectivity ratio [47]: 300
clearance (Liver microsomes [48]): 27 µL/min/mg
Activity (Rattus norvegicus [49]): Active
Selectivity ratio (Homo sapiens [50]): 300
solubility [51]: 445 µg/mL (≈ 904 µM)
EC50 (Cannabinoid receptor 1 [52]): 8 nM
Selectivity ratio [53]: 300
Selectivity ratio [54]: 300
Selectivity ratio (Homo sapiens [55]): 300
Selectivity ratio (Homo sapiens [56]): 300
Selectivity ratio [57]: 300
Selectivity ratio [58]: 300
Selectivity ratio [59]: 300
logD [60]: > 4
Selectivity ratio (Homo sapiens [61]): 1000
Selectivity ratio (Homo sapiens [62]): 300
Selectivity ratio [63]: 300
Selectivity ratio [64]: 300
Selectivity ratio [65]: 300
